Read-outs that look alike come from different tables or passages of the source.
Experiments:
[1] = test system: IL-6 in THP-1 macrophages; experiment: Cytokine profiling THP-1 macrophages: IL-6; format: cell-based, human; details: for level of IL-6: 24 h, CTRL 1 1.666 ± 0.256; for inhibition at 10 µM: Homo sapiens, THP-1, read-out: IL-6 inhibition over CTRL 1
[2] = test system: IL-1β in THP-1 macrophages; experiment: Cytokine profiling THP-1 macrophages: IL-1β; format: cell-based, human; details: 10 µM, LPS-stimulated THP-1 macrophages; CTRL 1 0.329 ± 0.042
[3] = test system: TNF-α in THP-1 macrophages; experiment: Cytokine profiling THP-1 macrophages: TNF-α; format: cell-based, human; details: for level of TNF-α: CTRL 1 22.305 ± 2.753; for inhibition at 10 µM: Homo sapiens, THP-1, read-out: % inhibition of TNF-α
[4] = biological target: T1, human recombinant 5-LOX (Homo sapiens, UniProt P09917); experiment: 5-LOX inhibition, UV-Vis spectrophotometric assay; format: biochemical; details: for inhibition at 10 µM: read-out: % inhibition of 5-LOX
T1 sequence (P09917 1-674): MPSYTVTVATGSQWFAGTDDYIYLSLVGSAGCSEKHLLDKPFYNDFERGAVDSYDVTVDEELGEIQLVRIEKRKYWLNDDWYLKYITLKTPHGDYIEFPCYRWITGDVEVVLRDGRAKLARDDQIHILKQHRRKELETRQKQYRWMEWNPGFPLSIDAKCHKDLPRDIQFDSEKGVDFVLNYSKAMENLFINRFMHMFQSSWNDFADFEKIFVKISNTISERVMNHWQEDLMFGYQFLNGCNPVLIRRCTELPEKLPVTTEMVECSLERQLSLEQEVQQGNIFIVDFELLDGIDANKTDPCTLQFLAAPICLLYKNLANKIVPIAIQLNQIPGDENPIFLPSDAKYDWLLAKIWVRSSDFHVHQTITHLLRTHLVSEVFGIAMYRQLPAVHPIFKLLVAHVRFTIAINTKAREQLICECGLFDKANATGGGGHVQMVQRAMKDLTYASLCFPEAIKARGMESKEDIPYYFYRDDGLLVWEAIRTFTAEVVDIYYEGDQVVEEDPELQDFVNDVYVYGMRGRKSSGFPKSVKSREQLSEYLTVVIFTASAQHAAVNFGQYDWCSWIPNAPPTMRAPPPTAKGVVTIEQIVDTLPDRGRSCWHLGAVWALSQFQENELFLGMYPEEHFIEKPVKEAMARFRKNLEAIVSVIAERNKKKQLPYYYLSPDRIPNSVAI
Summary of the method: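 Human recombinant 5-LOX (0.5 unit/ml final) pre-incubated 5 min at RT in the dark with test compound, CaCl2 (0.4 mm final), L-α-phosphatidylcholine type II-S (24 µg/ml final) and ATP (0.2 mm final). Reaction started with arachidonic acid (50 µm final) in quartz microcuvettes. 5-HpETE conjugated diene formation followed as absorbance increase at 234 nm (ε = 25 000 M−1 cm−1).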

[5] = test system: THP-1 macrophages; experiment: Cytotoxicity, acid phosphatase assay, THP-1 macrophages; format: cell-based, human; details: 10, 30 and 50 µM, 24 h
Summary of the method: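 THP-1 monocytes seeded at 4 × 10^4 per well, PMA-differentiated for 48 h, then rested for 3 days. Macrophages exposed to test compound for 24 h and washed with PBS. p-Nitrophenyl phosphate substrate (sodium acetate, 0.1% Triton X-100, pH 5.5) added for 1 h at 37°C in the dark. Stopped with NaOH; read at 405 nm. Mean ± SEM, n = 4.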

[6] = test system: SW480 cells; experiment: Cytotoxicity, acid phosphatase assay, SW480 cells; format: cell-based, human; details: 10, 30 and 50 µM, 24 h
Summary of the method: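 SW480 cells seeded at 4 × 10^4 per well 24 h before compound exposure, then exposed to test compound for 24 h. Wells washed with PBS. Acid phosphatase substrate (p-nitrophenyl phosphate in sodium acetate, 0.1% Triton X-100, pH 5.5) added for 1 h at 37°C, 5% CO2, in the dark. Stopped with NaOH; absorbance read at 405 nm. Mean ± SEM, n = 4.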

[7] = test system: nitric oxide (NO) released from SW480 cells; experiment: Nitric oxide inhibition, GREISS assay, LPS-induced SW480 cells; format: cell-based, human; details: for % inhibition of NO released: 10 µM, mean ± SEM, n = 3; for inhibition at 10 µM: SW480, read-out: % inhibition of NO released
Summary of the method: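 SW480 cells stimulated with 1 µg/ml S. typhimurium LPS plus IFN-γ for 48 h at 37°C, 5% CO2. Fresh supernatant mixed with an equal volume of sulphanilamide for 10 min at RT in the dark, then NED added for 20 min. Absorbance read at 540 nm; nitrite quantified against a 0–100 NO2 standard curve. Mean ± SEM, n = 3.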

[8] = test system: IL-8 from LPS-induced SW480 cells; experiment: IL-8 from LPS-induced SW480 cells; format: cell-based, human; details: for level of IL-8: 10 µM, LPS-induced SW480 cells, CTRL 1 3.324 ± 0.076; for inhibition at 10 µM: Homo sapiens, SW480, read-out: % inhibition of IL-8 over CTRL 1
[9] = test system: DSS colitis mice; details: cited from earlier work
[10] = test system: IL-10−/− colitis mice; details: IL-10 -/- murine model of colitis; cited from earlier work
[11] = test system: nitric oxide (NO) released from SW480 cells; details: read-out: IC50 NO inhibition, reported value; literature value; cited from earlier work
[12] = 10 µM, LPS-stimulated THP-1 macrophages
[13] = Homo sapiens, SW480, read-out: IC50 NO inhibition

Compound	level of IL-6 [1, 12]	level of TNF-α [3, 12]	inhibition at 10 µM [4]	% inhibition of NO released ([7]; LPS-induced SW480 cells)	level of IL-8 [8]	inhibition at 10 µM [8]	IC50 [7, 13]	other results
Infliximab: positive control; anti-TNF-α therapy for IBD treatment	0.924 ± 0.180 pg/µg ml	0.002 ± 0 pg/µg ml						level of IL-1β [2]: 0.329 ± 0.059 pg/µg ml; % inhibition of TNF-α [3, 12]: 99.98%
CC(c1cc2ccccc2s1)N(O)C(N)=O (stereo not drawn) [zileuton, reference compound]			45.2 ± 5.36%					
O=C(O)c1ccc(CC2(C3=Cc4ccccc4C3)Cc3ccccc3C2)cc1 [compound 7, 4-((1',3'-dihydro-1H,2'H-[2,2'-biinden]-2'-yl)methyl)benzoic acid]			39.7 ± 4.95%	inhibited NO production	2.676 ± 0.142 pg/µg ml	19.5%		cytotoxicity in THP-1 macrophages [5]: no cytotoxicity effects; cytotoxicity in SW480 cells [6]: no cytotoxicity effects; IL-6 inhibition over CTRL 1 [1, 12]: less potent but statistically significant
O=C(O)c1ccc(C[C@@]2(C3=Cc4ccccc4C3)Cc3ccccc3[C@H]2O)cc1 [compound 2, 4-(((1'S,2'S)-1'-hydroxy-1',3'-dihydro-1H,2'H-[2,2'-biinden]-2'-yl)methyl)benzoic acid]	0.132 ± 0.038 pg/µg ml	11.613 ± 0.162 pg/µg ml	45.3 ± 5.28%		2.529 ± 0.058 pg/µg ml	23.9%	19.7 ± 7.88 µM	cytotoxicity in THP-1 macrophages [5]: no cytotoxicity effects; cytotoxicity in SW480 cells [6]: no cytotoxicity effects; inhibition at 10 µM ([7]; Homo sapiens): 56.5 ± 3.09%; inhibition at 10 µM [1]: 92.1%; inhibition at 10 µM [3]: 45.2%; colon cytokine levels of TNFα, IL-6 and IL1b ([9]; DSS colitis mice): reduced; DAI ([9]; acute 5% DSS murine model of colitis): reduced; MPO activity, a measure of inflammatory cell infiltration ([9]; murine model of colitis, model not given): significantly reduced; DAI [10]: reduced
C[C@]12CCC(=O)C=C1CC[C@@H]1[C@@H]2[C@@H](O)C[C@@]2(C)[C@H]1CC[C@]2(O)C(=O)CO [hydrocortisone, reference compound]							48.7 µM	inhibition at 10 µM ([7]; Homo sapiens): 43.5 ± 12.3%
O[C@@H]1c2ccccc2C[C@@]1(Cc1ccccc1)C1=Cc2ccccc2C1 [compound 8, (1S,2S)-2-benzyl-2,3-dihydro-1H,1'H-[2,2'-biinden]-1-ol]	0.075 ± 0.019 pg/µg ml	14.193 ± 1.685 pg/µg ml			2.288 ± 0.059 pg/µg ml	31.2%		inhibition at 10 µM [1]: 95.5%; inhibition at 10 µM [3]: 33%
O=C1c2ccccc2C[C@@]1(Cc1ccccc1)C1=Cc2ccccc2C1 [compound 9, (S)-2-benzyl-2,3-dihydro-1H,1'H-[2,2'-biinden]-1-one]				inhibited NO production			20.5 ± 2.89 µM	
O=C(O)c1ccc(C[C@@]2(C3=Cc4ccccc4C3)Cc3ccccc3C2=O)cc1 [compound 6, (S)-4-((1'-oxo-1',3'-dihydro-1H,2'H-[2,2'-biinden]-2'-yl)methyl)benzoic acid]				inhibited NO production				
CC(Cc1ccc(O)c(O)c1)C(C)Cc1ccc(O)c(O)c1 (stereo not drawn) [NDGA, nordihydroguaiaretic acid, reference compound]								% inhibition of 5-LOX ([4]; screened at 10 µM, mean ± SEM, n = 3): 51.92 ± 1.01%
COc1c(O)cc2oc3cc(O)c(CC=C(C)C)c(O)c3c(=O)c2c1CC=C(C)C [α-mangostin, reference compound]				61.63 ± 7.50%				IC50 ([7]; read-out: IC50 NO inhibition, LPS-induced SW480 cells): 8.87 ± 1.18 µM; IC50 [11]: 12.2 µM

Reference: paper PMC7497186 (The Journal of Pharmacy and Pharmacology, 2020)
